Reference: ChEMBL document CHEMBL1144581, “alpha-Amino acid derivatives as proton pump inhibitors and potent anti-ulcer agents” (2007)
Each block holds one compound with its values, some of them ahead of it. Calls of active or inactive are those of the source. The calls are words filed in the database; no cut-off is given here.

Assays:
[1] = species: Rattus norvegicus; test: Antisecretory activity in rat pylorus ligation-induced ulcer model determined by ratio of total acidity inhibition in drug treated to untreated control; assay type: functional
How it was run: (§1)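 Sprague Dawley rats (130-150 g) fasted 24 h with water ad libitum; pylorus ligated through a midline incision under ether anesthesia. Dosing oral, 1 h before ligation. Gastric juice free and total acidity titrated against 0.01 N NaOH, with Topfer's reagent and phenolphthalein as indicators. Values expressed as ratio of percent inhibition, treated vs control group.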

[2] = species: Rattus norvegicus; test: Inhibition of gastric H+/K(+)-ATPase activity in Sprague-Dawley rat microsomal vesicles at 10 umol; assay type: microsomes; details: Stomach, Microsome
How it was run: (§2)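 Rat gastric microsomes were prepared by density gradient and differential centrifugation. The medium held 40 mM Tris-HCl pH 7.4, 2 mM MgCl2, 10 mM KCl (water for blank) and […] vesicular protein. Compound was preincubated 30 min at 37 °C. Tris-ATP at 0.3, 1.0 or 3 mM was then added for 20 min and stopped with chilled 10% TCA. Released Pi was read at 530 nm; % inhibition vs control.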

[3] = species: Rattus norvegicus; test: Antisecretory activity in rat pylorus ligation-induced ulcer model determined by ratio of free acidity inhibition in drug treated to untreated control; assay type: functional; how it was run: as §1
[4] = species: Rattus norvegicus; test: Inhibition of gastric H+/K(+)-ATPase activity in Sprague-Dawley rat microsomal vesicles at 300 uM in presence of 3.0 mM of ATP; assay type: microsomes; details: Stomach, Microsome; how it was run: as §2
[5] = species: Rattus norvegicus; test: Inhibition of p-NPPase in Sprague-Dawley rat microsomal vesicles at 100 uM in presence of 3.0 mM of p-NPP; assay type: microsomes; details: Microsome
How it was run: (§3)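 Rat gastric microsomes were assayed in 10 mM PIPES/Tris pH 7.0 with 5 mM KCl. Compound was preincubated 30 min at 37 °C. p-NPP at 1.0, 3.0 or 5.0 mM was added and incubated 20 min at 37 °C, then stopped with 0.5 N NaOH. p-Nitrophenol release was read at 410 nm; % inhibition vs control.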

[6] = species: Rattus norvegicus; test: Inhibition of gastric H+/K(+)-ATPase activity in Sprague-Dawley rat microsomal vesicles at 10 uM in presence of 0.3 mM of ATP; assay type: microsomes; details: Stomach, Microsome; how it was run: as §2
[7] = species: Rattus norvegicus; test: Inhibition of p-NPPase in Sprague-Dawley rat microsomal vesicles at 10 uM in presence of 3.0 mM of p-NPP; assay type: microsomes; details: Microsome; how it was run: as §3
[8] = species: Rattus norvegicus; test: Inhibition of p-NPPase in Sprague-Dawley rat microsomal vesicles at 3 uM in presence of 3.0 mM of p-NPP; assay type: microsomes; details: Microsome; how it was run: as §3
[9] = species: Rattus norvegicus; test: Inhibition of gastric H+/K(+)-ATPase activity in Sprague-Dawley rat microsomal vesicles at 100 uM in presence of 0.3 mM of ATP; assay type: microsomes; details: Stomach, Microsome; how it was run: as §2
[10] = species: Rattus norvegicus; test: Inhibition of gastric H+/K(+)-ATPase activity in Sprague-Dawley rat microsomal vesicles at 3 uM in presence of 3.0 mM of ATP; assay type: microsomes; details: Stomach, Microsome; how it was run: as §2
[11] = species: Rattus norvegicus; test: Inhibition of gastric H+/K(+)-ATPase activity in Sprague-Dawley rat microsomal vesicles at 100 uM in presence of 1.0 mM of ATP; assay type: microsomes; details: Stomach, Microsome; how it was run: as §2
[12] = species: Rattus norvegicus; test: Inhibition of p-NPPase in Sprague-Dawley rat microsomal vesicles at 10 uM in presence of 1.0 mM of p-NPP; assay type: microsomes; details: Microsome; how it was run: as §3
[13] = species: Rattus norvegicus; test: Inhibition of p-NPPase in Sprague-Dawley rat microsomal vesicles at 1000 uM in presence of 1.0 mM of p-NPP; assay type: microsomes; details: Microsome; how it was run: as §3
[14] = species: Rattus norvegicus; test: Inhibition of p-NPPase in Sprague-Dawley rat microsomal vesicles at 300 uM in presence of 1.0 mM of p-NPP; assay type: microsomes; details: Microsome; how it was run: as §3
[15] = species: Rattus norvegicus; test: Inhibition of gastric H+/K(+)-ATPase activity in Sprague-Dawley rat microsomal vesicles at 100 uM in presence of 3.0 mM of ATP; assay type: microsomes; details: Stomach, Microsome; how it was run: as §2
[16] = species: Rattus norvegicus; test: Inhibition of gastric H+/K(+)-ATPase activity in Sprague-Dawley rat microsomal vesicles at 1000 uM in presence of 3.0 mM of ATP; assay type: microsomes; details: Stomach, Microsome; how it was run: as §2
[17] = species: Rattus norvegicus; test: Inhibition of p-NPPase in Sprague-Dawley rat microsomal vesicles at 100 uM in presence of 5.0 mM of p-NPP; assay type: microsomes; details: Microsome; how it was run: as §3
[18] = species: Rattus norvegicus; test: Inhibition of p-NPPase in Sprague-Dawley rat microsomal vesicles at 3 uM in presence of 1.0 mM of p-NPP; assay type: microsomes; details: Microsome; how it was run: as §3
[19] = species: Rattus norvegicus; test: Inhibition of p-NPPase in Sprague-Dawley rat microsomal vesicles at 10 uM in presence of 5.0 mM of p-NPP; assay type: microsomes; details: Microsome; how it was run: as §3
[20] = species: Rattus norvegicus; test: Inhibition of p-NPPase in Sprague-Dawley rat microsomal vesicles at 30 uM in presence of 5.0 mM of p-NPP; assay type: microsomes; details: Microsome; how it was run: as §3
[21] = species: Rattus norvegicus; test: Inhibition of gastric H+/K(+)-ATPase activity in Sprague-Dawley rat microsomal vesicles at 1000 uM in presence of 1.0 mM of ATP; assay type: microsomes; details: Stomach, Microsome; how it was run: as §2
[22] = species: Rattus norvegicus; test: Inhibition of gastric H+/K(+)-ATPase activity in Sprague-Dawley rat microsomal vesicles at 30 uM in presence of 0.3 mM of ATP; assay type: microsomes; details: Stomach, Microsome; how it was run: as §2
[23] = tested on: Rattus norvegicus; test: Antisecretory activity in rat pylorus ligation-induced ulcer model assessed as inhibition of free acidity of gastric juice at 20 mg/kg; assay type: functional, organism-based; design: dose 20 mg/kg; how it was run: as §1
[24] = species: Rattus norvegicus; test: Inhibition of gastric H+/K(+)-ATPase activity in Sprague-Dawley rat microsomal vesicles at 1000 uM in presence of 0.3 mM of ATP; assay type: microsomes; details: Stomach, Microsome; how it was run: as §2
[25] = species: Rattus norvegicus; test: Inhibition of gastric H+/K(+)-ATPase activity in Sprague-Dawley rat microsomal vesicles at 30 uM in presence of 3.0 mM of ATP; assay type: microsomes; details: Stomach, Microsome; how it was run: as §2
[26] = species: Rattus norvegicus; test: Inhibition of p-NPPase in Sprague-Dawley rat microsomal vesicles at 30 uM in presence of 1.0 mM of p-NPP; assay type: microsomes; details: Microsome; how it was run: as §3
[27] = tested on: Rattus norvegicus; test: Antisecretory activity in rat pylorus ligation-induced ulcer model assessed as inhibition of total acidity of gastric juice at 20 mg/kg; assay type: functional, organism-based; design: dose 20 mg/kg; how it was run: as §1
[28] = species: Rattus norvegicus; test: Inhibition of gastric H+/K(+)-ATPase activity in Sprague-Dawley rat microsomal vesicles at 300 uM in presence of 0.3 mM of ATP; assay type: microsomes; details: Stomach, Microsome; how it was run: as §2
[29] = species: Rattus norvegicus; test: Inhibition of gastric H+/K(+)-ATPase activity in Sprague-Dawley rat microsomal vesicles at 3 uM in presence of 0.3 mM of ATP; assay type: microsomes; details: Stomach, Microsome; how it was run: as §2
[30] = species: Rattus norvegicus; test: Inhibition of gastric H+/K(+)-ATPase activity in Sprague-Dawley rat microsomal vesicles at 300 uM in presence of 1.0 mM of ATP; assay type: microsomes; details: Stomach, Microsome; how it was run: as §2
[31] = species: Rattus norvegicus; test: Inhibition of gastric H+/K(+)-ATPase activity in Sprague-Dawley rat microsomal vesicles at 3 uM in presence of 1.0 mM of ATP; assay type: microsomes; details: Stomach, Microsome; how it was run: as §2
[32] = species: Rattus norvegicus; test: Inhibition of p-NPPase in Sprague-Dawley rat microsomal vesicles at 1000 uM in presence of 3.0 mM of p-NPP; assay type: microsomes; details: Microsome; how it was run: as §3
[33] = species: Rattus norvegicus; test: Inhibition of p-NPPase in Sprague-Dawley rat microsomal vesicles at 100 uM in presence of 1.0 mM of p-NPP; assay type: microsomes; details: Microsome; how it was run: as §3
[34] = species: Rattus norvegicus; test: Inhibition of gastric H+/K(+)-ATPase activity in Sprague-Dawley rat microsomal vesicles at 10 uM in presence of 3.0 mM of ATP; assay type: microsomes; details: Stomach, Microsome; how it was run: as §2
[35] = species: Rattus norvegicus; test: Inhibition of p-NPPase in Sprague-Dawley rat microsomal vesicles at 300 uM in presence of 3.0 mM of p-NPP; assay type: microsomes; details: Microsome; how it was run: as §3
[36] = species: Rattus norvegicus; test: Inhibition of gastric H+/K(+)-ATPase activity in Sprague-Dawley rat microsomal vesicles at 30 uM in presence of 1.0 mM of ATP; assay type: microsomes; details: Stomach, Microsome; how it was run: as §2
[37] = species: Rattus norvegicus; test: Inhibition of p-NPPase in Sprague-Dawley rat microsomal vesicles at 30 uM in presence of 3.0 mM of p-NPP; assay type: microsomes; details: Microsome; how it was run: as §3
[38] = species: Rattus norvegicus; test: Inhibition of gastric H+/K(+)-ATPase activity in Sprague-Dawley rat microsomal vesicles at 10 uM in presence of 1.0 mM of ATP; assay type: microsomes; details: Stomach, Microsome; how it was run: as §2

inhibition [2]: 79%
Compound: Cc1ccc(CN2C(=O)CC[C@H]2C(=O)OC(C)(C)C)cc1
Activity [1]: 0.52
Activity [3]: 0.48

inhibition [2]: 58%
Compound: O=C(O)[C@@H]1CCCN1C(=O)/C=C/c1ccccc1
Activity [1]: 0.76
Activity [3]: 0.65

inhibition [2]: 44%
Compound: O=C(O)[C@@H]1CCC(=O)N1Cc1ccccc1
Activity [1]: 0.93
Activity [3]: 0.86

inhibition [2]: 92%
Compound: O=C(O)[C@@H]1CCCN1C(=O)Cc1ccccc1
Activity [1]: 0.38
Activity [3]: 0.41

inhibition [2]: 65%
Compound: CCOC(=O)[C@@H](NC(=O)OCc1ccccc1)C(O)/C=C/c1ccccc1 (some centres undefined)
Activity [1]: 0.98
Activity [3]: 0.93

inhibition [2]: 92%
Compound: CC(C)(C)[C@H]1OC(=O)[C@@H]2CCC(=O)N21
Activity [1]: 0.49
Activity [3]: 0.61

inhibition [4]: 46%
inhibition [5]: 18%
inhibition [6]: 23%
inhibition [7]: 16%
inhibition [8]: 26%
inhibition [9]: 32%
inhibition [10]: 25%
inhibition [11]: 16%
inhibition [12]: 16%
inhibition [13]: 85%
inhibition [2]: 59%
inhibition [14]: 56%
inhibition [15]: 28%
inhibition [16]: 50%
inhibition [17]: 16%
inhibition [18]: 13%
inhibition [19]: 5%
inhibition [20]: 13%
inhibition [21]: 55%
inhibition [22]: 27%
inhibition [24]: 67%
inhibition [25]: 34%
inhibition [26]: 33%
inhibition [28]: 51%
inhibition [29]: 20%
inhibition [30]: 51%
inhibition [31]: 12%
inhibition [32]: 38%
inhibition [33]: 42%
inhibition [34]: 30%
inhibition [35]: 35%
inhibition [36]: 12%
inhibition [37]: 8%
inhibition [38]: 28%
Compound: O=C1N[C@H](C(=O)O)[C@H](/C=C/c2ccccc2)O1 (relative stereo)
Activity [1]: 1.07
Activity [23]: Active
Activity [27]: Active
Activity [3]: 0.96

inhibition [2]: 49%
Compound: COc1ccccc1CN1C(=O)CC[C@H]1C(=O)O
Activity [1]: 0.64
Activity [3]: 0.61
